# Results published in ChEMBL document CHEMBL1795289, “5-alk(en)ylresorcinols as the major active components in wheat bran inhibit human colon cancer cell growth” (Bioorg Med Chem, 2011).
# What was measured:
# Format in all cases: functional, cell-based
# HT-29 = assay: Growth inhibition of human HT-29 cells after 48 hrs by MTT assay; settings: HT-29, 48 h
# Outline: (§1)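 Cells seeded at 5000/well and left 24 h at 37 °C to attach. Samples in DMSO diluted into McCoy's 5A with 10% FBS, penicillin/streptomycin, amphotericin B and glutamine at 5, 10, 25, 37 and 50 µg/mL, 48 h, 37 °C. MTT 2.41 mmol/L for 3 h, formazan dissolved in DMSO, absorbance 595 nm. Reported as % cell growth, n = 8; IC50 by curve fitting.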
# HCT-116 = assay: Growth inhibition of human HCT116 cells after 48 hrs by MTT assay; settings: HCT-116, 48 h; outline: as §1
# FM3A = assay: Growth inhibition of mouse FM3A cells
# HeLa = assay: Growth inhibition of human HeLa cells
# BT-20 = assay: Growth inhibition of human BT20 cells
IC50 (HT-29) [µg/mL],IC50 (HCT-116) [µg/mL],IC50 (HeLa) [µg/mL],IC50 (BT-20) [µg/mL],Structure (SMILES),IC50 (FM3A) [nM]
35.6,20,–,–,CCCC/C=C\CCCCCCCCCCCc1cc(O)cc(O)c1,–
> 50,36.2,–,–,CCCCCCCCCCCCCCCCCCCc1cc(O)cc(O)c1,–
–,17.6,–,–,CCCC/C=C\CCCCCCCCCCCCCc1cc(O)cc(O)c1,–
30.4,11.6,–,–,CCCCCC/C=C\CCCCCCCCCCCc1cc(O)cc(O)c1,–
48.3,27.1,–,–,CCCCC/C=C\C/C=C\CCCCCCCCCc1cc(O)cc(O)c1,–
39.5,20,–,–,CC/C=C\C/C=C\C/C=C\CCCCCCCCCc1cc(O)cc(O)c1,–
> 50,> 50,–,–,CCCCCCCCCCCCCCCCCCCCCc1cc(O)cc(O)c1,–
46.9,22.3,–,–,CCCC/C=C\CCCCCCCCCCCCCCCc1cc(O)cc(O)c1,–
–,16.6,–,–,CCCCCCCCCCCCCCCCCCCC(=O)Cc1cc(O)cc(O)c1,–
> 50,> 50,–,–,CCCCCCCCCCCCCCCCCCCCCCCc1cc(O)cc(O)c1,–
–,> 50,–,–,CCCCCCCCCCCCCCCCCCCCCC(=O)Cc1cc(O)cc(O)c1,–
> 50,> 50,–,–,CCCCCCCCCCCCCCCCCCCCCCCCCc1cc(O)cc(O)c1,–
31.1,18.9,–,–,CCCCCCCCCCCCCCCCCc1cc(O)cc(O)c1,–
–,–,4.02,6.25,CCCCCCCCCCCCCCCc1cc(O)cc(O)c1 [CARDOL],2800
